Only some compounds are listed: those with a hit (about 3% of all), similar ones and a draw of the others.
SENP6 inh: blocks the human protease SENP6; Recombinant SENP6 catalytic domain, aminoluciferin luminescence; AID 2599; inhibition, % at 10 µM; actives 1.8% (n = 330,000);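 active = inhibition above about 50% at the single tested dose, limit read from the data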;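 also: plate controls were DMSO wells with enzyme for no effect and DMSO wells lacking enzyme for full effect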
SENP8 block-1: blocks the human protease SENP8; AID 2540; inhibition, % at 10 µM; actives 1.2% (n = 330,000); purified SENP8, Z-RLRGG-aminoluciferin cleavage, luminescence; Q96LD8; in the data active = inhibition above about 50%
SENP8 block-2: inhibitors of human SENP8 protease; Q96LD8; recombinant SENP8, Nedd8 substrate fluorescence; inhibition, % at 20 µM; actives 0.64% (n = 360,000); AID 602440; in the data active = inhibition mostly above about 40%, no sharp cut-off; inactive = mostly below about 27%
UBC13 inh: blocks human UBC13 polyubiquitin chain formation; TR-FRET; inhibition, % at 20 µM; actives 0.47% (n = 330,000); in the data active = inhibition above about 45%, passing the limit was not always enough
Apaf-1 inh: blocks human Apaf-1 apoptosome activity; reconstituted apoptosome caspase-3 activity, DEVD-Rh110 fluorescence; inhibition, % at 20 µM; actives 0.71% (n = 330,000); AID 489030; active = inhibition of at least 40% at 20 µM;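 also: plate controls were DMSO wells for no effect and DEVD-CHO caspase inhibitor wells for full effect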
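Material: biochemical Apaf-1 apoptosome reconstitution. Medium: Hepes buffer, pH 7.5. Also added: cytochrome c activation, bis-DEVD rhodamine 110 substrate. Timing: 30 min compound preincubation, 50 min activation, room temperature. Measured by: rhodamine 110 fluorescence at Ex 480/Em 540 nm.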
SENP7 inh: SENP7 protease inhibition; recombinant SENP7, Z-RLRGG-aminoluciferin luminescence, 40 min; inhibition, % at 5 µM; actives 1.5% (n = 330,000); AID 434973;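 active = inhibition above about 50% at the single test dose, limit read from the data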;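 also: plate controls were DMSO with enzyme for no effect and no enzyme buffer wells for full effect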
SENP8 conf: confirmation of human SENP8 protease inhibitors; shares compounds with SENP7 inh; Recombinant SENP8, Z-RLRGG-aminoluciferin luminescence, 60 min; inhibition, % at 12.5 µM; actives 40% (n = 6,200); AID 488912;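 active = mean inhibition across replicates above about 50%, limit read from the data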
SENP6 conf: confirmation of human SENP6 protease inhibitors | shares compounds with SENP7 inh | recombinant SENP6, Z-RLRGG-aminoluciferin luminescence | inhibition, % at 12.5 µM | actives 58% (n = 6,200)
SENP7 conf: human SENP7 inhibition, confirmed | shares compounds with SENP7 inh | recombinant SENP7, Z-RLRGG-aminoluciferin luminescence, 40 min | inhibition, % at 12.5 µM | actives 69% (n = 6,200)
Casp3 select: inhibits human caspase-3 in SENP selectivity test. shares compounds with SENP7 inh. purified caspase-3, Z-DEVD-aminoluciferin luminescence, 60 min. inhibition, % at 12.5 µM. actives 60% (n = 6,200). AID 488918;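 active = mean inhibition above about 50%, limit read from the data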;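 also: plate controls were enzyme with DMSO for no effect and wells without caspase-3 for full effect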
Luc interf: interferes with luciferase luminescence in SENP counter-screen; Pre-incubated SENP8/Z-RLRGG-aminoluciferin, luciferase luminescence interference; AID 488919; inhibition, % at 12.5 µM; actives 39% (n = 6,200); shares compounds with SENP7 inh;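 active = mean inhibition above about 50% when retested at one dose, limit read from the data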;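 also: plate controls were DMSO wells with completed reaction for no effect and substrate without enzyme for full effect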
An asterisk follows results filed as active; x = no result given.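 The calls were made as follows, unless noted: active = mean inhibition above about 50% in the one-dose retest (limit read from the data); inactive = the rest.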

SMILES | SENP6 inh | SENP8 block-1 | SENP8 block-2 | UBC13 inh | Apaf-1 inh | SENP7 inh | SENP8 conf | SENP6 conf | SENP7 conf | Casp3 select | Luc interf
COc1ccc(C(=O)O/N=C(\N)c2ccc(OC)c(OC)c2)cc1 | 64.0* | 22.9 | 7.0 | -6.2 | 9.1 | 81.3* | 26.6 | 16.9 | 61.2* | 41.7 | 11.3
CC(=O)Nc1ccc(Nc2ccc3nonc3c2[N+](=O)[O-])cc1 | 4.9 | -1.1 | 30.6 | -80.3 | 2.7 | -12.2 | x | x | x | x | x
CCCOc1ccc(C(=O)N/N=C/c2c[nH]c3ccc(Br)cc23)cc1 | 7.9 | 2.2 | -6.6 | 23.7 | 24.7 | -4.0 | x | x | x | x | x
CCCCSC(=O)Nc1ccccc1 | 79.6* | 51.9* | 24.9 | -1.3 | 3.1 | 71.1* | 48.2 | 72.9* | 89.9* | 65.3* | 54.9*
CCc1ccc(OCc2ccc(C(=O)O)o2)cc1 | 90.5* | 90.4* | 3.8 | -8.1 | 9.5 | 86.5* | 94.9* | 94.9* | 99.9* | 52.1* | 93.8*
CCCC(C)C(=O)Nc1ccc(Cl)cc1Cl (stereo not given) | 2.9 | -5.4 | 9.5 | 5.4 | 1.3 | -1.0 | x | x | x | x | x
Cc1cccnc1Nc1nc(-c2ccc(O)cc2O)cs1 | 68.5* | 56.4* | 10.6 | 16.1 | 14.1 | 27.2 | 81.3* | 81.1* | 92.5* | 25.1 | 45.2
O=C(OCC(=O)c1cccs1)c1ccccc1 | 13.0 | 71.8* | 14.1 | 4.6 | 0.0 | 85.9* | 85.1* | 85.7* | 97.1* | 91.2* | 86.0*
CCC(=O)c1cc(F)c(N2CCN(S(=O)(=O)c3ccccc3)CC2)cc1C | -0.6 | -8.0 | 5.6 | -3.0 | 13.9 | 52.0* | 8.2 | 12.1 | 9.9 | 3.8 | -0.1
CC(=O)Nc1ccc(Cl)cc1-c1ccccc1 | x | x | 20.7 | x | x | x | x | x | x | x | x
CCOC(=O)C1CCN(CC(C)(C)NS(=O)(=O)c2ccc(Cl)cc2)CC1 | -1.5 | 6.3 | 9.8 | 3.0 | 4.0 | -6.1 | x | x | x | x | x
O=C1NC[C@H](Cc2ccccc2)N(C[C@@H]2CCCN2C[C@H](Cc2ccc(O)cc2)N2C[C@H](Cc3ccccc3)N(CCc3ccccc3)C(=O)C2=O)C1=O | x | x | 1.6 | x | x | x | x | x | x | x | x
CC1(C(=O)Nc2ccc3c(c2)OCCO3)CN(S(C)(=O)=O)CC(=O)N1CCc1ccccc1F (stereo not given) | x | x | 16.3 | x | x | x | x | x | x | x | x
O=C(O)c1ccccc1OCc1nc2ccccc2s1 | 92.4* | 89.5* | -2.0 | 6.0 | 16.9 | 91.6* | 91.1* | 92.6* | 100.0* | 84.7* | 79.4*
O=C(COC(=O)c1cccc(O)c1)c1ccccc1 | 85.5* | 78.5* | 2.1 | -2.1 | 2.6 | 86.8* | 86.4* | 86.7* | 97.2* | 87.5* | 86.5*
Clc1ccc(-c2cn3cc(Cl)ccc3n2)cc1 | 82.4* | 69.2* | -181.5 | -0.7 | 0.2 | 93.4* | 27.2 | 42.3 | 45.4 | 40.1 | 14.9
O=C1c2ccccc2C(c2nnnn2Cc2ccccc2)N1C1CC1 (stereo not given) | x | x | 23.5 | x | x | x | x | x | x | x | x
c1ccc(C2CSc3ccccc3N2)cc1 (stereo not given) | 71.6* | 46.9 | -13.1 | -0.8 | 17.8 | 34.9 | 4.3 | 7.8 | 7.9 | 23.2 | 15.0
CN(Cc1ccccc1)C(=O)[C@@H]1CCCN1C(=O)[C@@H]1CCCN1C(=O)c1cccc(Cl)c1 | x | x | 11.2 | x | x | x | x | x | x | x | x
Cc1ccc(NC(=O)c2oc3ccccc3c2C)nc1 | 54.6* | 15.3 | -1.9 | -0.9 | 18.3 | 46.6 | 37.3 | 30.0 | 70.3* | 42.0 | 11.1
